As a reminder, the IC50 is the midpoint of a concentration-inhibition curve. Usually Ki stands for the dissociation constant of the complex between target and ligand, obtained from inhibition or displacement. As usually defined, the pA2 is a measure of antagonist potency on a negative log scale. What is called ED50 is the midpoint of the dose-response relation.

We go through five molecules from ChEMBL document CHEMBL1123827, “Alpha 2-adrenergic agonists/antagonists: the synthesis and structure-activity relationships of a series of indolin-2-yl and tetrahydroquinolin-2-yl imidazolines” (J Med Chem, 1987).

Experiment [1] concerns the target T1, Adrenergic receptor alpha-2 (Rattus norvegicus, UniProt P22086+P19328+P22909).
T1 sequence (P22086 whole entry): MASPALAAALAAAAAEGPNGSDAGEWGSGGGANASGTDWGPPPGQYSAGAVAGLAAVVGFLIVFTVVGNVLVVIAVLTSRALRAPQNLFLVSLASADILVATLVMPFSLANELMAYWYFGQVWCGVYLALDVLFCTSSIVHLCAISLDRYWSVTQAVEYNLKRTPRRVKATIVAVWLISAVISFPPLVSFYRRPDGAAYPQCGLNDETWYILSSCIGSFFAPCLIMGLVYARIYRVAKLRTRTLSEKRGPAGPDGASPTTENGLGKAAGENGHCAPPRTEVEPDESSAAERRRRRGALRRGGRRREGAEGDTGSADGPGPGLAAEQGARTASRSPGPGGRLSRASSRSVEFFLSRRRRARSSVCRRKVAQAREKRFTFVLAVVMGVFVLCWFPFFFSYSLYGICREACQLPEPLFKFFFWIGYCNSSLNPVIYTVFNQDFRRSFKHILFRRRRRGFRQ
T1 sequence (P19328 whole entry): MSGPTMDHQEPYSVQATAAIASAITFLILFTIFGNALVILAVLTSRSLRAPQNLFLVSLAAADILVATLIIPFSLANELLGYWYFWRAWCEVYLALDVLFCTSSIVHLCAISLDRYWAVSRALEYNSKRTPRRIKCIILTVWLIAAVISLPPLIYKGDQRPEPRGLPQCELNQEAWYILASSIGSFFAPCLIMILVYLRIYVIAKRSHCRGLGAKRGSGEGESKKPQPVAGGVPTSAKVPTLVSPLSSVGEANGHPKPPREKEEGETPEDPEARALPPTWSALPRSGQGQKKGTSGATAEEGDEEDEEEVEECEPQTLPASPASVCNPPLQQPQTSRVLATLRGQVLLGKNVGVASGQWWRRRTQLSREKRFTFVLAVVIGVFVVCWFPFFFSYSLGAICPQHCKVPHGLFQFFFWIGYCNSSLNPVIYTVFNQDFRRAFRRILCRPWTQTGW
T1 sequence (P22909 whole entry): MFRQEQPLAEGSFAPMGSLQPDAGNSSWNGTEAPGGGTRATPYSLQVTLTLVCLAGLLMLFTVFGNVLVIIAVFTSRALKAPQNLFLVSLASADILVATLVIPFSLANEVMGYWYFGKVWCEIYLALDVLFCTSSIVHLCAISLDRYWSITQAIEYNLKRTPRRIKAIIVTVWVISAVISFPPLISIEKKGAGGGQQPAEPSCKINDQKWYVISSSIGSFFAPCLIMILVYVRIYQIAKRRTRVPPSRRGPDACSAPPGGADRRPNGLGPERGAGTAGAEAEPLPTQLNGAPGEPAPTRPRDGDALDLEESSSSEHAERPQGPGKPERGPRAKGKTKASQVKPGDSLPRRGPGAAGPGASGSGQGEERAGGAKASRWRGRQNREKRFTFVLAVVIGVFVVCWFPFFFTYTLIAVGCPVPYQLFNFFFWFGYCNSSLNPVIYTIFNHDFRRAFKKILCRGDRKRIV
Briefly: The compound was evaluated for the alpha-2 adrenergic receptor activity in rat vas deferens. Summed up: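 Isolated vasa deferentia from Sprague-Dawley rats (180–250 g) mounted between platinum ring electrodes at 1 g resting tension in oxygenated Krebs at 37 °C. Single-pulse electrical stimulation (1 ms, 0.15 Hz, lowest voltage giving maximal contraction); inhibition of twitch contractions gives IC50 for agonists. Mean of at least three experiments, separate animals.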

Experiment [2] addresses T1, Adrenergic receptor alpha-2. Briefly: Binding affinity against alpha-2 adrenergic receptor was determined by the displacement of [3H]clonidine from rat brain cortical membranes. Type of experiment: cell membranes, Membrane. (In general: Displacement assays read how much labelled ligand stays bound in the presence of the test substance.)
Experiment [3] has the same target. Briefly: Alpha-2 adrenergic receptor antagonistic activity in rat vas deferens vs clonidin. Type of experiment: functional, tissue-based. Summed up: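 Vasa deferentia from Sprague-Dawley rats (180–250 g) mounted between platinum ring electrodes at 1 g resting tension in oxygenated Krebs at 37 °C. Single-pulse electrical stimulation (1 ms, 0.15 Hz, lowest voltage giving maximal contraction).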

The target in experiment [4] is T2, Adrenergic receptor alpha-1 (Rattus norvegicus, UniProt P15823+P23944+P43140).
T2 sequence (P15823 whole entry): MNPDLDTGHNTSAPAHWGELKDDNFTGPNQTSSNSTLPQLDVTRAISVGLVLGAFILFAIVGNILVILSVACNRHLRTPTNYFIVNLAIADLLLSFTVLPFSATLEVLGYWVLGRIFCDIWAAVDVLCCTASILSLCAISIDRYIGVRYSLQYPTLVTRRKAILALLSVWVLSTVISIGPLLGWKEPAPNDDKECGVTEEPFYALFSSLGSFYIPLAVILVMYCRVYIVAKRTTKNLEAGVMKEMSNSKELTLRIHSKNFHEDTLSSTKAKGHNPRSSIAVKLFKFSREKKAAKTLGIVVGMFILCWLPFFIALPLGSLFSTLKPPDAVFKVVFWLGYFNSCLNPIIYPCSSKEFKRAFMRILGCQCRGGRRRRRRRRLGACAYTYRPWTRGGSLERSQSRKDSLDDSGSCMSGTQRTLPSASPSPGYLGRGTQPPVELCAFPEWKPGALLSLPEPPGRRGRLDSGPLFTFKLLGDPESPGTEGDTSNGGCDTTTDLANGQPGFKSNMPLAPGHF
T2 sequence (P23944 whole entry): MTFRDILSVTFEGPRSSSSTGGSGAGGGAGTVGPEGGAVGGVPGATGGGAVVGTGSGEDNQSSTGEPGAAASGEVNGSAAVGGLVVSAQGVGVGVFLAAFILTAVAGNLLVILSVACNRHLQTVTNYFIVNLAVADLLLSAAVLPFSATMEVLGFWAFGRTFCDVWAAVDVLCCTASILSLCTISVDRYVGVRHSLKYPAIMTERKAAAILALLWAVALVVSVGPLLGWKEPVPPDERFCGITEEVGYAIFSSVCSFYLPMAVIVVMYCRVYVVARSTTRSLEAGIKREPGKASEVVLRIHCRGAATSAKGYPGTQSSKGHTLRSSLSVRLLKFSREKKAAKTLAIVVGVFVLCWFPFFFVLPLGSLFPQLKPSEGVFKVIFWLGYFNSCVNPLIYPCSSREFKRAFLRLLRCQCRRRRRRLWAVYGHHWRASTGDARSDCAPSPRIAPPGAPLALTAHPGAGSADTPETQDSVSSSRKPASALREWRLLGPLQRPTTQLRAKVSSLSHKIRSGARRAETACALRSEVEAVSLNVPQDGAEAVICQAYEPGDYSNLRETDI
T2 sequence (P43140 whole entry): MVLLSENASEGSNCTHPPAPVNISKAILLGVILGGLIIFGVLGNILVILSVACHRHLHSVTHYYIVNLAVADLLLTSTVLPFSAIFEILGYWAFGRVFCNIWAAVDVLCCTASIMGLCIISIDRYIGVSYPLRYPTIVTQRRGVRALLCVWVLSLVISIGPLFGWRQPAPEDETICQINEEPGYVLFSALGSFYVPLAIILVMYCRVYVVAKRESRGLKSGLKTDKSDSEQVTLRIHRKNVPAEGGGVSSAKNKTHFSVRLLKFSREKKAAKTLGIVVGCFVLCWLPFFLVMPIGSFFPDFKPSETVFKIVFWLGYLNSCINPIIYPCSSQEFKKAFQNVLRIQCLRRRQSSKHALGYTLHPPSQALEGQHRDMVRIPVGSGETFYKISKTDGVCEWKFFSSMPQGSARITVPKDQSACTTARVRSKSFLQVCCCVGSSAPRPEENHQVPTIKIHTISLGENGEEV
Briefly: Binding affinity against alpha-1 adrenergic receptor was determined by the displacement of [3H]prazosin from rat brain cortical membranes; value ranges from 7.8-34.6. Type of experiment: cell membranes, Membrane. Summed up:
(§1)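 Rat cortex was homogenized in 50 mM Tris pH 7.7, washed twice by centrifugation at 48000g and resuspended in 150 volumes. […] Nonspecific binding was defined with 10 μM phentolamine. Bound label was counted on filters, in triplicate. IC50 by logit plot, converted to Ki by Cheng-Prusoff.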

Experiment [5] deals with T2, Adrenergic receptor alpha-1. Briefly: The compound was evaluated for the alpha-1 adrenergic receptor antagonistic activity in rat vas deferens vs methoxamine alpha-1 adrenoceptor antagonism. The experiment is classed as functional, tissue-based. Summed up: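 Vasa deferentia from Sprague-Dawley rats (180–250 g) mounted at 1 g resting tension in oxygenated Krebs at 31 °C. Methoxamine was the reference α1 agonist. Agonist concentration-effect curves were run without and with at least three antagonist concentrations after 10 min preincubation. Potency was taken from Schild analysis, mean of at least three preparations from separate animals.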

Experiment [6] shares this target. Briefly: Binding affinity against alpha-1 adrenergic receptor was determined by the displacement of [3H]prazosin from rat brain cortical membranes; value ranges from 6.06-7.06. Type of experiment: cell membranes, Membrane. In short, it runs like this:
as §1

Experiment [7] deals with T1, Adrenergic receptor alpha-2. The experiment can be described thus: Alpha-2 adrenergic receptor antagonistic activity in rat vas deferens vs clonidine. The experiment is classed as functional, tissue-based.
Experiment [8] addresses T2, Adrenergic receptor alpha-1. The experiment can be described thus: Binding affinity against alpha-1 adrenergic receptor was determined by the displacement of [3H]prazosin from rat brain cortical membranes; value ranges from 4.6-30.6. Type of experiment: cell membranes, Membrane. In short, it runs like this:
as §1

The subject of experiment [9] is Mus musculus. The experiment can be described thus: Antagonistic activity against clonidine-induced antinociception in mouse after po administration. The experiment is classed as functional. In short, it runs like this:
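Swiss Webster mice (18–24 g), 10 per treatment. Test compound was given orally in 0.9% NaCl at 10 mL/kg. […] Mice were observed 5–10 min after PPQ, and those writhing at least 3 times were counted as percent reversal.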

Experiment [10] has as its target T1, Adrenergic receptor alpha-2. Briefly: The compound was evaluated for the alpha-2 adrenergic receptor agonistic activity in rat vas deferens; the effect was not yohimbine reversible.

The structures appear in SMILES notation.

Molecule `CSC[C@@]1(C2=NCCN2)Cc2ccccc2N1C` showed an IC50 in experiment [1] of 179 nM. The same molecule returned a Ki in experiment [2] of 13.2 nM.

Turning to `CN1c2ccc(F)cc2CC1C1=NCCN1` (configuration not stated), the pA2 was 8.45 in [3] and 8.03 in [5]. The Ki in experiment [4] worked out at 16.4 nM; in [2], 0.91 nM.

Take `C=CCN1c2ccccc2CC1C1=NCCN1` (configuration not stated): the Ki was 6.56 nM in experiment [6] and 0.47 nM in experiment [2]. Moreover, the pA2 in experiment [7] was found to be 9.07; in experiment [5] it was 8.02.

For `CN1c2ccccc2CC1C1=NCCN1` (configuration not stated), the figures for the pA2 in experiment [3] and in experiment [5] were 8.65 and 7.75, respectively. Moreover, the Ki in experiment [8] amounted to 10.5 nM; in experiment [2], 0.45 nM. This molecule also registered an ED50 in [9] of 1.3 mg/kg.

On to `COC[C@@]1(C2=NCCN2)Cc2ccccc2N1C`, for which the IC50 in experiment [10] stood at 131 nM. The Ki in experiment [2] was 38 nM.
